In the library only some 2.6% were active in any assay of this set; here they are far more common.
ABCB6 inh 2 = human ABCB6 transporter inhibition; Q9NP58; K562-ABCB6 porphyrin accumulation, flow cytometry, 1 h; stronger effect = lower value; fluorescence ratio to DMSO, % at 10 µM; 360,000 tested, 0.19% active;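 active = fluorescence ratio to DMSO below 75%, the collection mean minus 3 SD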;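 note: signal is porphyrin accumulated inside mitochondria; 100% equals median channel fluorescence of DMSO control wells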
Tb MetRS inh = Trypanosoma brucei MetRS inhibition; purified T. brucei MetRS, ATP depletion, Kinase-Glo luminescence; inhibition, % at 11.9 µM; 360,000 tested, 0.4% active; AID 624268;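 active = inhibition above a per-plate cutoff of the control wells' mean inhibition plus 3 SD, cut at about 5.5% in these data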;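 note: 0% = DMSO wells median and 100% = median of wells with control inhibitor compound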
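assay system = parasite MetRS enzyme | timing = 15 min preincubation, 2 h reaction, all 25 °C | evaluation = percent inhibition relative to median high and low control wells | medium = HEPES buffer containing pyrophosphatase, BSA, spermine, DTT | compound = single dose, 11.9 µM final nominal, 0.9% final DMSO | detection = Kinase-Glo luminescence, ATP depletion format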
Granule exo inh = blocks lytic granule exocytosis; TALL-104 LAMP-1 surface exposure, flow cytometry; cells stimulated with thapsigargin and PMA; inhibition, % at 10 µM; 360,000 tested, 0.66% active;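 active = inhibition above about 55%, limit read from the data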
iPSC survival up = enhancers of human iPSC single-cell survival; hiPSC single-cell survival, ATPlite luminescence; 100% = ROCK inhibitor wells, 0% = DMSO; survival enhancement, % at 20 µM; 360,000 tested, 0.044% active; AID 602274; in the data active = survival enhancement above about 18%;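 note: cells exposed to compounds for 16 hours before the ATP read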
MC4R ag barr = human MC4R agonism via beta-arrestin | U2OS MC4R beta-arrestin complementation, luminescence; percent of melanotan II response, DMSO zero | 360,000 tested, 0.98% active | AID 540308 | P32245 | activation, % at 8.9 µM;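 active = activation above a per-plate cutoff, the mean activation of sample wells on that plate plus 3 SD, cut at about 8% in these data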
Target sequence (P32245 whole entry, looked up): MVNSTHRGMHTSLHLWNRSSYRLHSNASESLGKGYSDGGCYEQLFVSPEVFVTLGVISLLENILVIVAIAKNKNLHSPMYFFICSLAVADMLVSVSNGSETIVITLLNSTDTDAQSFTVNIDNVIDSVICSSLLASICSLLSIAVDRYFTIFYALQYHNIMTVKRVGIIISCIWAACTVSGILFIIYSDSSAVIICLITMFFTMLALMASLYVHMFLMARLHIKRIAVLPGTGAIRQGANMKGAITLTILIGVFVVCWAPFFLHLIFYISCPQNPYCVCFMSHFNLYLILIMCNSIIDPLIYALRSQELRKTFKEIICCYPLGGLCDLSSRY
MC4R antagonist = human MC4R antagonism in cAMP assay; P32245; MC4R-expressing cells, MTII-stimulated cAMP, LANCE TR-FRET; inhibition, % at 6.5 µM; 360,000 tested, 0.48% active; AID 540295;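 active = inhibition above its plate's cutoff, the mean of tested wells on that plate plus 3 SD, cut at about 29% in these data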;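 note: 0% = Melanotan II alone and 100% = Melanotan II plus saturating MCL0020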
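System: U2OS cells stably expressing human melanocortin 4 receptor (MC4R). Reagent: Melanotan II challenge after compound preincubation. Doses: 6.5 µM. Times: 30-min compound, 1-h challenge, 1-h detection, room temperature. Measured by: TR-FRET with Eu-cAMP and labeled anti-cAMP, 671 nm. Replicates: singlicate.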
cAMP nonselect = nonselective cAMP signaling inhibitor, MC4R antagonist counter-screen | shares compounds with MC4R antagonist | parental U2OS, forskolin cAMP, LANCE TR-FRET | inhibition, % at 6.5 µM | 1,600 tested, 26% active;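 active = mean inhibition over triplicates above the low-control well mean plus 3 SD, set per campaign, cut at about 13% in these data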;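 note: signal is single emission at 671 nm which falls as cellular cAMP rises; 0% = forskolin-stimulated wells and 100% = buffer without forskolin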
MC4R antag conf = human MC4R cAMP antagonism confirmation. 1,600 tested, 27% active. MC4R-expressing cells, MTII-stimulated cAMP, TR-FRET. shares compounds with MC4R antagonist. inhibition, % at 6.5 µM. AID 602195; in the data active = inhibition above about 29%;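 note: 0% = agonist stimulated wells alone and 100% = agonist stimulated wells plus saturating reference antagonist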
An asterisk follows results filed as active; . = no result given; + = active, no number.

SMILES | ABCB6 inh 2 | Tb MetRS inh | Granule exo inh | iPSC survival up | MC4R ag barr | MC4R antagonist | cAMP nonselect | MC4R antag conf
O=C(COC(=O)/C=C/c1ccccc1[N+](=O)[O-])Nc1ccc(OC(F)F)cc1 | 96 | 0 | -4 | 4 | 4 | 2 | . | .
COc1ccc(/C=C/C(=O)OCC(=O)NCCC2=CCCCC2)cc1S(=O)(=O)N1CCOCC1 | 93 | 2 | -5 | -1 | -2 | 7 | . | .
CCCC1(c2ccsc2)NC(=O)NC1=O (stereo unspecified) | 89 | 0 | 0 | 0 | 2 | 6 | . | .
Fc1ccc(NC(=S)Nc2ccc3nccnc3c2)cc1 | 104 | 0 | 4 | -1 | 2 | 36* | -2 | -1
N#Cc1c(-c2cccs2)nc(SCc2ccc(Cl)cc2)[nH]c1=O | 123 | 0 | 2 | -1 | 0 | 58* | 43* | 80*
COc1cc(CNCCc2ccc(S(N)(=O)=O)cc2)ccc1OCc1ccc(Cl)cc1 | 103 | 1 | 35 | -1 | 2 | 18 | . | .
O=C(Nc1cc(=O)[nH]c(=O)[nH]1)c1cc(Cl)ccc1Cl | 109 | 0 | 2 | 0 | -3 | -27 | . | .
COc1ccccc1C(=O)NC(CCSC)C(=O)OCC(=O)N1CCCC1=O (stereo unspecified) | 97 | 0 | -2 | 0 | -2 | 29* | 17* | 42*
O=C(NCc1cccnc1)C(=O)Nc1nc2ccccc2s1 | 103 | 0 | -16 | 5 | -1 | 30* | -4 | -19
COc1ccc(CNC(=O)c2ccc(-c3ccc(F)c(F)c3)c3ccoc23)cc1OC | 104 | 0 | -1 | 1 | 1 | 40* | -5 | 4
COc1ccc(NC(=O)c2[nH]c(C)c(C(C)=O)c2C)cc1 | 94 | -1 | -2 | 0 | 2 | 11 | . | .
N#CC(C#N)=C1C=CC=CN1/C(=C\c1ccco1)C(=O)c1ccc(Cl)cc1 | 104 | 0 | 90* | -1 | -3 | 34* | 29* | 43*
CC(C)CNC(=O)c1cccc(NC(=O)c2ccc(Cl)c([N+](=O)[O-])c2)c1 | 101 | 0 | -2 | 3 | 2 | 32* | 11 | 15
COc1ccc(-c2n[nH]c(C)c2-c2cscn2)c(O)c1 | 98 | 0 | 1 | -1 | 2 | 0 | . | .
CC(C)n1c(=O)c2ccccc2n1Cc1cn(Cc2cccs2)nn1 | 96 | -1 | 0 | -1 | . | . | . | .
O=C(NC1=NCCS1)c1ccc([N+](=O)[O-])cc1Cl | 97 | 0 | 1 | -2 | -1 | 20 | . | .
COc1cc2c(cc1OC)CN(Cc1ccccc1)CC2 | 101 | 0 | -2 | 0 | 0 | 10 | . | .
O=c1c2ccc(Cl)cc2[nH]c(=S)n1CCC1=CCCCC1 | 93 | 0 | -2 | 1 | 0 | 28 | . | .
Cc1noc(C)c1COC(=O)/C=C/c1ccc(Cl)cc1 | 103 | 0 | 2 | 5 | 2 | 31* | 2 | 9
Cc1ccc(CN(C)C(=O)C2CCC(=O)N(C3CCCCCC3)C2)cc1 (stereo unspecified) | 106 | 0 | 8 | 1 | 1 | 4 | . | .
O=S(=O)(Cc1cc(Cl)nc(-c2ccncc2)n1)c1ccccc1 | 107 | 1 | -1 | -3 | -3 | 42* | 5 | 15
CC(=O)Oc1ccc(CN2C(=O)C(CCc3ccccc3)ON=C2c2cnccn2)cc1 (stereo unspecified) | 99 | 0 | 24 | -1 | 0 | 29* | 6 | 13
CC(C)C[C@H](NC(=O)c1nc[nH]c1C(=O)NCC(=O)OCc1ccccc1)C(=O)OCc1ccccc1 | 103 | 0 | 37 | 0 | 2 | 16 | . | .
CCOC(=O)CN(C(=O)CSc1nnc2c(n1)[nH]c1ccccc12)c1ccccc1 | 89 | 1 | -3 | -2 | 1 | 3 | . | .
CCOC(=O)CSc1nc(N)c(C#N)c(-c2cccs2)c1C#N | 90 | -1 | -5 | -1 | -1 | 4 | . | .
SMILES | ABCB6 inh 2 | Tb MetRS inh | Granule exo inh | iPSC survival up | MC4R ag barr | MC4R antagonist | cAMP nonselect | MC4R antag conf
NC(c1ccccc1)c1csc(NC(=O)Nc2ccc(OC(F)(F)F)cc2)n1 (stereo unspecified) | 98 | 0 | 6 | 2 | -2 | 1 | . | .
Cc1cc(C)n2nc(C(=O)N/N=C/c3c4ccccc4cc4ccccc34)nc2n1 | 89 | 0 | -1 | 1 | -1 | -10 | . | .
O=C(Nc1ccccc1Cl)c1ccc(-c2ccccn2)s1 | 96 | 0 | -5 | 1 | 3 | 6 | . | .
NS(=O)(=O)c1c(Sc2ccccc2C(=O)O)ccc2ccccc12 | 93 | -1 | 0 | -1 | 0 | 37* | 17* | 38*
O=C(O)c1ccccc1-c1c2cc(I)c(=O)c(I)c-2oc2c(I)c(O)c(I)cc12 | 90 | -2 | 4 | -2 | -3 | + | 105* | 164*
Nc1ccc2nc(CCCCCCc3nc4ccc(N)cc4[nH]3)[nH]c2c1 | 99 | 0 | 5 | 0 | 0 | 0 | . | .
COc1ccc(NC(=O)/C(Cl)=C(/Cl)S(=O)Cc2ccc(Cl)cc2)cn1 (stereo unspecified) | 37* | 0 | 23 | -4 | -7 | 76* | 11 | 54*
CCC(C)NC(=O)c1nc2c(nnn2Cc2ccccc2Cl)c(=O)[nH]1 (stereo unspecified) | 98 | 0 | 15 | 2 | -1 | 10 | . | .
CN(Cc1ccccc1)C(=O)[C@@H]1CCCN1C(=O)[C@@H]1CCCN1C(=O)c1cccs1 | 98 | 0 | -5 | 0 | . | . | . | .
S=c1[nH]nc(C(c2ccccc2)C2CCCCC2)o1 (stereo unspecified) | 96 | 0 | 0 | 0 | 0 | 30* | 2 | 2
CCN(CC)S(=O)(=O)c1ccc(Cl)c(C(=O)OC2CC(C)OC2=O)c1 (stereo unspecified) | 100 | -1 | 3 | 0 | 2 | 40* | 9 | 20
Cc1ccc(CN(C(=O)c2ccc(Cl)c([N+](=O)[O-])c2)C2CCS(=O)(=O)C2)o1 (stereo unspecified) | 100 | 0 | -2 | 0 | -4 | 37* | 19* | 37*
O=S(=O)(c1ccc(F)cc1)N1CCN(c2nc(-c3cccnc3)nc3ccccc23)CC1 | 96 | 0 | -3 | 0 | 4 | 30* | 6 | 23
CC(=O)N1N=C(c2ccc(C)cc2)CC1c1ccco1 (stereo unspecified) | 102 | 0 | 0 | -1 | -1 | 30* | 12 | 3

Bioassay records: PubChem BioAssay, several laboratories
